# Reference: PubChem BioAssay AID624007 (Broad Institute, 2012)
# Active and inactive are the calls of the source.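 How the source made its calls: active means compounds lowering the uptake signal whose fitted half-maximal concentration is at most twice their top valid dose; inconclusive means flat curve between 30% and 70% signal loss, or poor fit; inactive means opposite direction, flat near zero, or potency beyond limit.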
# Assay: DiI-HDL uptake inhibition in parental ldlA7 cells, dose response, counter-screen for SR-BI HDL uptake inhibitor project, cell-based, CHO ldlA7, fluorescence, dry powder, set 2 (AID 624007)
# Conditions: 3 h
# Outline: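 Assay system: ldlA7 CHO cells without LDL receptor, no mSR-BI overexpression; Medium: HEPES-buffered (pH 7.4) F12 plus 0.5% fatty acid-free BSA; Reagent: DiI-labelled HDL, 10 µg/mL final; Schedule: 3 h co-incubation of compounds and DiI-HDL at 37 °C; Detection: DiI fluorescence, bottom read, Ex 550/Em 595 nm.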
compound,measurement,setting,value
CC(C)NC(=O)Nc1ccc2c(c1)C(=O)N([C@H](C)CO)C[C@@H](C)[C@H](CN(C)S(=O)(=O)c1ccc(Cl)cc1)O2,"DiI-HDL uptake signal change vs neutral control (%), lower = more inhibition",at 0.001 nM,-2.43% (inactive)
same,"DiI-HDL uptake signal change vs neutral control (%), lower = more inhibition",at 0.1 nM,5.95% (inactive)
CC(C)NC(=O)Nc1ccc2c(c1)C(=O)N([C@@H](C)CO)C[C@H](C)[C@@H](CN(C)S(=O)(=O)c1ccc(Cl)cc1)O2,"DiI-HDL uptake signal change vs neutral control (%), lower = more inhibition",at 0.002 nM,5.3% (inactive)
CC(C)NC(=O)Nc1ccc2c(c1)CC(=O)N([C@H](C)CO)C[C@@H](C)[C@H](CN(C)S(=O)(=O)c1ccc(Cl)cc1)O2,"DiI-HDL uptake signal change vs neutral control (%), lower = more inhibition",at 0.1 nM,4.77% (inactive)
CC(C)NC(=O)Nc1ccc2c(c1)C(=O)N([C@H](C)CO)C[C@@H](C)[C@@H](CN(C)S(=O)(=O)c1ccc(Cl)cc1)O2,"DiI-HDL uptake signal change vs neutral control (%), lower = more inhibition",at 0.6 nM,5.71% (inactive)
CC(C)NC(=O)Nc1ccc2c(c1)C(=O)N([C@@H](C)CO)C[C@@H](C)[C@@H](CN(C)S(=O)(=O)c1ccc(Cl)cc1)O2,"DiI-HDL uptake signal change vs neutral control (%), lower = more inhibition",at 1.6 nM,4.53% (inactive)
CC(C)NC(=O)Nc1ccc2c(c1)C(=O)N([C@H](C)CO)C[C@H](C)[C@H](CN(C)S(=O)(=O)c1ccc(Cl)cc1)O2,"DiI-HDL uptake signal change vs neutral control (%), lower = more inhibition",at 15 nM,8.44% (inactive)
CC(C)NC(=O)Nc1ccc2c(c1)C(=O)N([C@@H](C)CO)C[C@H](C)[C@H](CN(C)S(=O)(=O)c1ccc(Cl)cc1)O2,"DiI-HDL uptake signal change vs neutral control (%), lower = more inhibition",at 46 nM,8.74% (inactive)
CC(C)NC(=O)Nc1cccc2c1O[C@@H](CN(C)S(=O)(=O)c1ccc(Cl)cc1)[C@H](C)CN([C@H](C)CO)C2=O,"DiI-HDL uptake signal change vs neutral control (%), lower = more inhibition",at 420 nM,9.23% (inactive)
